Results: the EternaBench riboswitch data

Tested on: MS2 coat protein
Assay: apparent Kd, MS2 coat protein; higher = weaker binding; RNA-MaP array; FMN 200 µM where present
In short: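 On Illumina sequencing-chip clusters, designs were transcribed by stalled E. coli RNA polymerase and titrated with SNAP-549-labelled MS2 coat protein (0.7 or 1.5 nM, doubling to 3 µM), without and then with constant ligand, in 100 mM Tris-HCl pH 7.5, 80 mM KCl, 4 mM MgCl2, BSA, DTT, yeast tRNA and Tween-20. Apparent Kd is the median of filtered per-cluster curve fits to green signal normalised to red-channel RNA signal and control-cluster median Fmax.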

[1] = designed as: OFF switch for flavin mononucleotide, no ligand
[2] = ligand present: flavin mononucleotide, designed as: OFF switch for flavin mononucleotide
[3] = designed as: ON switch for flavin mononucleotide, no ligand
[4] = ligand present: flavin mononucleotide, designed as: ON switch for flavin mononucleotide

Sequence	apparent Kd [1]	apparent Kd [2]	apparent Kd [3]	apparent Kd [4]
AAUAUGGGAGGAUAUGCAUAGAUAAAGAAACAUGUUCAACCACAUGAGGAUCACCCAUGUAGAAGGCCCAUAUA	34.6 nM	129 nM	–	–
AAAAGUCGGCAAGGAUAUACAACGGAUUCCCUUGUAGAAGGUGCAGGACAUGAGGAUCACCCAUGUGAUCCGGGUAUAUUGAUG	27.8 nM	44.8 nM	–	–
GGAUGACAAAGUCAUCCAUAACGAACAUGAGGAUCACCCAUGUAGGAUAUGCAACUCAAAGAGUUGCAGAAGGACAUGUGCCUU	34.6 nM	273 nM	–	–
CUAGCGAGUGAGAAGGCCAGCUUUUAUACAUGAGGAUCACCCAUGUAGCCCUAAAGGGUAUGCAUGGAGGAUAUCACGAGCCUG	–	–	11.7 nM	7.03 nM
CUGCAGUAAGGAUAUACAUGAGGAUCACCCAUGUAGCAACUUACAUAACGAAACGCAUGUAGAAGGUACCAGAU	14 nM	15.4 nM	–	–
AGUACUACAGGAUAUACAUGAGUGAUACUCAUAUACCUACUACAUGAGGAUCACCCAUGUAGAAGGGUAGUACA	14.9 nM	11.7 nM	–	–
GCCUGACAUGAGGAUCACCCAUGUGAGGAUAUUUGGAUUGAGGAGUAGCACAUAGUCCAAAGAAGGUAUGUGGG	24.7 nM	60.7 nM	–	–
GGACUGGACUAGAAGGGUGAUGCGCUCGCAGACACAGGAUAUAGUCACAUGAGGAUCACCCAUGUCGGUCCAAGUGAAGAAACU	–	–	98.2 nM	24.4 nM
AAAAAGGGAGGAUAUACAUGAGGAUCACCCAUGUAGCAGACGAAAAAGAGUCUGUAAUGUAGAAGGCCCAAAAA	17.1 nM	52.7 nM	–	–
AACAUGUGAGGAUAUUUAAGAAAAGAAAAGAAAGAAAAGAAAAAGAAGGCACAUGAGGAUCACCCAUGUAAGAA	24.8 nM	35.9 nM	–	–
GUAGAGUAAGGAUAUGCUGAAUAGGAUAGAAUGGUUAGAAAGCAGAAGGUACAUGAGGAUCACCCAUGUAAUGU	23.2 nM	21.2 nM	–	–
GAUCCACAUGAGGAUCACCCAUGUGAGGAUAUGUCCAUAUUCGGCAAAUCGGAUAUGGACAGAAGGCACACCGG	120 nM	47.4 nM	–	–
AAUUAUUUAUGAGGAUAUUGUGGUGAAACACCACAAGAAGGCAUGAUACACAUGAGGAUCACCCAUGUGAGCCUUAUGCAUAUA	20.3 nM	115 nM	–	–
CUCGUGUUAGGAUAUCGUGGCUGGGCUGGGACGUCCGAUGGCGAGAAGGGACAUGAGGAUCACCCAUGUAAAAC	28.6 nM	27.6 nM	–	–
CCGGAAAUGCAGGAUAUCGUAUCGGAUACGAUACGAGAAGGGUAUACAUGAGGAUCACCCAUGUGUCCUACCGG	18.4 nM	22.1 nM	–	–
UGCGUAUACGGAGGAUAUGUACAGGUCGCCGUACAUGAGGAUCACCCAUGUGCAGAAGGCCGUAGCGCUAAACUGGAUUGCAAU	11.4 nM	57.3 nM	–	–
UCAACCAGCGCCGGUUGAACAUGAGGAUCACCCAUGUACUCCAGAAGGCCGCCCAAGAACGGAGUGGAGGAUAUGGAAGUUCUC	–	–	75.7 nM	39.9 nM
UCAGGCUUCGAGAAGGACAUGAGGAUCACCCAUGUUAACAUGAAGCAGCCGUGAGGCUGCAUCAUGUAGGAUAUCGGAGUCUGC	5.44 nM	6.09 nM	–	–
UGGUACAUGGGAGGAUAUCAUGUGAGAACAUGAGGAUCACCCAUGUCGAUGGAGACAUCGGAGAUUGAGAAGGCCCAUGUACCU	–	–	1210 nM	63.8 nM
CUCCGGCAAGGAUAUGCGUCUUCUCCCAUGAAACAAAAUAAACAUGAGGAUCACCCAUGUAGAAGGUGCAGGAC	33.1 nM	28.6 nM	–	–
UCCGGGUGCCAGAAGGGAGAUGGUUCGGAGGUCUCAGGAUAUGGCACAUGAGGAUCACCCAUGUGUUUACGUAAUUACAUGAGA	20.9 nM	21.6 nM	–	–
GGGUGACAUGAGGAUCACCCAUGUCAGGAUAUGCGCGCGCGCGCGAAAGUGUGUGUGUGUAGAAGGGACUGCCC	49.6 nM	81.2 nM	–	–
GGUUGUCAUAGUCAUCCUUUCCGUACAUGAGGAUCACCCAUGUAGGAUAUGCUACUCACAGAGUAGCAGAAGGGCGUGUGUCUU	19 nM	19.6 nM	–	–
AUUUGAAUCGUAGGAUAUCGCUUAAAUUUACCACGAGAAGGACGAACAUGAGGAUCACCCAUGUAACAUGGUGAAGAUAAUUUG	31.6 nM	120 nM	–	–

Sequence	apparent Kd [1]	apparent Kd [2]	apparent Kd [3]	apparent Kd [4]
UAAUUGUGAGGAUAUUCGAAUAACACGGAGACGUGUUGUUCGGAGAAGGCACAUGAGGAUCACCCAUGUUCCUU	17.5 nM	102 nM	–	–
GGUGCGUAUGUGAGGAUAUGCUGGUCCUUGGAUCCGCAGAAGGCACAUGAGGAUCACCCAUGUGGUGUCGUACC	299 nM	27.6 nM	–	–
UUAUGAGAGCAGGAUAUCUUAUAUGUGUAUUAAAGAGAAGGGCUCACAUGAGGAUCACCCAUGUGGUCCUAGAU	44.2 nM	309 nM	–	–
GUGUACAGAGGAUAUACAUAAGCUAGGAAACUAGCAAACUCACAUGAGGAUCACCCAUGUAGAAGGCUGUACAC	48 nM	257 nM	–	–
ACUAGAUGCGUGAAAUAACACAUGAGGAUCACCCAUGUGACACAGGAUAUAACCAGAUCAGAAAGUUAGAAGGGUGAGCACGCA	–	–	39.2 nM	21.2 nM
CUUUAGUGAGGAUAUCGGUAGUAAUACAAUAGUAUUACUACUGAGAAGGCACAUGAGGAUCACCCAUGUUCCUC	29.9 nM	233 nM	–	–
UCCGAACAUGAGGAUCACCCAUGUCUAAUACGUCAAGGAUAUGGGCGCGGAGAACCGCAACCAGAAGGUGAGAAAU	–	–	507 nM	89.4 nM
CCAUAGUACAAUUUAGAUCUACAUGAGGAUCACCCAUGUACUGAGGAUAUCAGCUCGAAUAGAGCUGAGAAGGCAGAAUUAAUU	–	–	132 nM	59.2 nM
AACAUGCUUGGGUAACCUGGCACAUGAGGAUCACCCAUGUGACAGGAUAUCGACGUAGAUGGCGACGAGAAGGGUCCGAUGGGU	7.13 nM	10.8 nM	–	–
AAUGAGACCGCAGGAUAUCCACAUGAGGAUCACCCAUGUUCUCAGGUCGGAAGCACGACCUGCGAGGAGAAGGGCGACCUCAUA	–	–	715 nM	36.5 nM
CGAACUAAGUAGAAGGCUGUCUUAAAAUAGGACAGAGGAUAUACAUGAGGAUCACCCAUGUACUCCUUUAAUAAGUUUGAAAUA	5.84 nM	6.48 nM	–	–
CAGCGAUAGCUGAAUGGUACAUCCGAGGAUAUUCAUAAACAACAUGAGGAUCACCCAUGUAAUUGGGAGAAGGCGGAUGUACCU	–	–	23.1 nM	5.97 nM
GGAUCGAGUGUGAGGAUAUGCAGGUCCUUGGAUCUGCAGAAGGCACAUGAGGAUCACCCAUGUGGAAACGGUCC	64.2 nM	567 nM	–	–
AGAUACAACCAGAAGGACAUGAGGAUCACCCAUGUAGGAUAUGGGUUACACGUUCCUGUGAAUUGUAACGACGCUACGAAGAGU	–	–	113 nM	12.3 nM
AACUCGUCAGGAUAUGCGCACAGAUAAUACGCUUCGCAAUUGCAGAAGGGACAUGAGGAUCACCCAUGUAAAUA	30.6 nM	27 nM	–	–
UGUAUGGACAGAGGAUAUGCCGAUAGGAUCUAUUAUCGAAGAAUCCUCACAUGAGGAUCACCCAUGUAGAAGGCUGUCCAUACU	9.32 nM	35.8 nM	–	–
AAGAAACAUGAGGAUCACCCAUGUCAGGAUAUGCAAAACUGACGAAAGUCAGAAGAAAGCAGAAGGGACUAGAA	59.8 nM	79.7 nM	–	–
CAUUAACUACAAUUACAUGAGGAUCACCCAUGUUUUGGGAUGCAGGAUAUGUGGUAUAUUAAUUAACAGAAGGGCAAUAAUUUU	–	–	41.5 nM	36.7 nM
UAAUUGUGAGGAUAUUCGUUUUACACGGAGACGUGUAGAACGGAGAAGGCACAUGAGGAUCACCCAUGUUCCUU	18 nM	100 nM	–	–
AUUAACUACAUAGGAUAUUGAUACAUGAGGAUCACCCAUGUCACCCAUGUUUAUUUAUCAAUUGACAAGAAGGAUGUGGUUACA	–	–	69.8 nM	46.5 nM
AAUUGACACGUAGGAUAUCGAUCUAUAUUAACACGAGAAGGACGUACAUGAGGAUCACCCAUGUUUAAUGGAGUAGAUAAGUUG	112 nM	257 nM	–	–
UGAUCUAGCGGAGGAUAUACAUGAGGAUCACCCAUGUAGAUAUCAUGACCGUAGUCGUGUAUCGUGUAGAAGGCCGCUAGAUCU	12.7 nM	24 nM	–	–
UGUCGGAGCAGAGGAUAUUACAUGAGGAUCACCCAUGUAUGAACCAAUAGCUGGAAACAGCAAUGUAAGAAGGCUGAUCCGACA	11.1 nM	146 nM	–	–
CAGGACAGAGGAUAUACAUAGAUACAGAUUCAUGUAGAACUACAUGAGGAUCACCCAUGUAGAAGGCUGUCCUG	29.5 nM	300 nM	–	–
